Assay results reported in ChEMBL document CHEMBL1129508, “Betulinic acid derivatives: a new class of specific inhibitors of human immunodeficiency virus type 1 entry” (J Med Chem, 1996).

Assays:
[1] = system: CCRF-CEM; experiment: Inhibitory Activity against the HIV-1 in CEM cells; format: functional, Homo sapiens
In short: (§1)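 HIV-1-induced cytopathicity in CEM 4 or MT-4 cell cultures was assessed by counting viable cells after MTT (3-(4,5-dimethylthiazol-2-yl)-2,5-diphenyltetrazolium bromide) staining. IC50 is the concentration that inhibits cytopathicity by 50%. For routine testing, the highest concentration was generally 3 µM, because solubility was limited above 10 µM.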

[2] = system: CCRF-CEM; experiment: (§2) Inhibitory activity against the HIV-1 in CEM cells; format: functional, cell-based; settings: Homo sapiens; in short: as §1
[3] = system: MT4; experiment: Inhibitory activity against the HIV-1 in MT-4 cells; format: functional, cell-based; settings: Homo sapiens; in short: as §1
[4] = system: Human immunodeficiency virus 1; experiment: Inhibitory activity tested against the HIV-1 in MT-4 cells; format: functional, organism-based; settings: Human immunodeficiency virus 1, MT4; in short: as §1
[5] = system: CCRF-CEM; experiment: Inhibitory activity against the HIV-1 in CEM cells at 1 uM concentration; format: functional; settings: Homo sapiens
[6] = system: CCRF-CEM; experiment: as §2; format: functional, Homo sapiens; in short: as §1
[7] = system: CCRF-CEM; experiment: Inhibitory activity against the HIV-1 in CEM cells; NA= Not active; format: functional, cell-based, Homo sapiens
In short: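 HIV-1-induced cytopathicity assay in CEM 4 cells. Viable cells were counted after MTT (3-(4,5-dimethylthiazol-2-yl)-2,5-diphenyltetrazolium bromide) staining. IC50 is the concentration that inhibits viral cytopathicity by 50%. For routine testing the top concentration was generally 3 µM, because solubility was limited above 10 µM.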

[8] = system: Human immunodeficiency virus 1; experiment: Inhibitory activity tested against the HIV-1 in CEM cells; format: functional, organism-based; settings: Human immunodeficiency virus 1, CCRF-CEM; in short: as §1

Row | SMILES | IC50 [2] [µM] | IC50 [4] [nM] | further results
1 | C=C(C)[C@@H]1CC[C@]2(C(=O)NCCCCCCCCCCCCC(=O)O)CC[C@]3(C)[C@H](CCC4[C@@]5(C)CC[C@H](O)C(C)(C)[C@@H]5CC[C@]43C)[C@@H]12 (stereo partly specified) |  |  | Inhibition [1]: 35%
2 | C=C(C)[C@@H]1CC[C@]2(C(=O)NCCCCCC(=O)NCCCC(=O)O)CC[C@]3(C)[C@H](CCC4[C@@]5(C)CC[C@H](O)C(C)(C)[C@@H]5CC[C@]43C)[C@@H]12 (stereo partly specified) | 3 |  | 
3 | C=C(C)[C@@H]1CC[C@]2(C(=O)NCCCCC(=O)NCCCCC(=O)O)CC[C@]3(C)[C@H](CCC4[C@@]5(C)CC[C@H](O)C(C)(C)[C@@H]5CC[C@]43C)[C@@H]12 (stereo partly specified) | 4.5 |  | 
4 | C=C(C)[C@@H]1CC[C@]2(C(=O)NCCCC(=O)NCCCCCC(=O)O)CC[C@]3(C)[C@H](CCC4[C@@]5(C)CC[C@H](O)C(C)(C)[C@@H]5CC[C@]43C)[C@@H]12 (stereo partly specified) | 5.5 |  | 
5 | C=C(C)[C@@H]1CC[C@]2(C(=O)NCCCCCC(=O)O)CC[C@]3(C)[C@H](CC[C@@H]4[C@@]5(C)CC[C@H](O)C(C)(C)[C@@H]5CC[C@]43C)[C@@H]12 | 2.3 |  | IC50 [3]: 2400 nM
6 | C=C(C)[C@@H]1CC[C@]2(C(=O)NCCCCCCC(=O)O)CC[C@]3(C)[C@H](CC[C@@H]4[C@@]5(C)CC[C@H](O)C(C)(C)[C@@H]5CC[C@]43C)[C@@H]12 | 12 | 4300 | 
7 | C=C(C)[C@@H]1CC[C@]2(C(=O)NCCCCC(=O)O)CC[C@]3(C)[C@H](CC[C@@H]4[C@@]5(C)CC[C@H](O)C(C)(C)[C@@H]5CC[C@]43C)[C@@H]12 |  |  | inhibition at 1 µM [5]: 46%
8 | C=C(C)[C@@H]1CC[C@]2(C(=O)NCCC(=O)NCCCCCCC(=O)O)CC[C@]3(C)[C@H](CCC4[C@@]5(C)CC[C@H](O)C(C)(C)[C@@H]5CC[C@]43C)[C@@H]12 (stereo partly specified) |  |  | Inhibition [6]: 20%
9 | C=C(C)[C@@H]1CC[C@]2(C(=O)NCC(=O)O)CC[C@]3(C)[C@H](CCC4[C@@]5(C)CC[C@H](O)C(C)(C)[C@@H]5CC[C@]43C)[C@@H]12 (stereo partly specified) |  |  | IC50 [7]: Not Active
10 | C=C(C)[C@@H]1CC[C@]2(C(=O)NCCCC(=O)O)CC[C@]3(C)[C@H](CCC4[C@@]5(C)CC[C@H](O)C(C)(C)[C@@H]5CC[C@]43C)[C@@H]12 (stereo partly specified) |  |  | IC50 [7]: Not Active
11 | C=C(C)[C@@H]1CC[C@]2(C(=O)NCCCCCCCC(=O)NC(C)(C)C(=O)O)CC[C@]3(C)[C@H](CCC4[C@@]5(C)CC[C@H](O)C(C)(C)[C@@H]5CC[C@]43C)[C@@H]12 (stereo partly specified) |  | 89 | IC50 [8]: 133 nM
12 | Cc1ccnc2c1NC(=O)c1cccnc1N2C1CC1 [NEVIRAPINE] | 0.084 |  | 
13 | C=C(C)[C@@H]1CC[C@]2(C(=O)NCCC(=O)O)CC[C@]3(C)[C@H](CC[C@@H]4[C@@]5(C)CC[C@H](O)C(C)(C)[C@@H]5CC[C@]43C)[C@@H]12 |  |  | IC50 [7]: Not Active
14 | C=C(C)[C@@H]1CC[C@]2(C(=O)NCCCCCCCNC(=O)c3cccc(C(=O)O)c3)CC[C@]3(C)[C@H](CCC4[C@@]5(C)CC[C@H](O)C(C)(C)[C@@H]5CC[C@]43C)[C@@H]12 (stereo partly specified) |  | 40 | IC50 [8]: 105 nM
15 | C=C(C)[C@@H]1CC[C@]2(C(=O)NCCCCCCCNC(=O)c3ccc(C(=O)O)cc3)CC[C@]3(C)[C@H](CCC4[C@@]5(C)CC[C@H](O)C(C)(C)[C@@H]5CC[C@]43C)[C@@H]12 (stereo partly specified) |  | 22 | IC50 [8]: 110 nM
16 | C=C(C)[C@@H]1CC[C@]2(C(=O)NCC(=O)NCCCCCCCC(=O)O)CC[C@]3(C)[C@H](CCC4[C@@]5(C)CC[C@H](O)C(C)(C)[C@@H]5CC[C@]43C)[C@@H]12 (stereo partly specified) |  |  | Inhibition [1]: 30%
17 | C=C(C)[C@@H]1CC[C@]2(C(=O)NCCCCCCCC(=O)O)CC[C@]3(C)[C@H](CCC4[C@@]5(C)CC[C@H](O)C(C)(C)[C@@H]5CC[C@]43C)[C@@H]12 (stereo partly specified) |  | 465 | IC50 [8]: 750 nM
18 | C=C(C)[C@@H]1CC[C@]2(C(=O)NCCCCCCCC(=O)N[C@@H](C)C(=O)O)CC[C@]3(C)[C@H](CCC4[C@@]5(C)CC[C@H](O)C(C)(C)[C@@H]5CC[C@]43C)[C@@H]12 (stereo partly specified) |  | 62 | IC50 [8]: 92 nM
19 | C=C(C)[C@@H]1CC[C@]2(C(=O)NCCCCCCC(=O)NCCC(=O)O)CC[C@]3(C)[C@H](CCC4[C@@]5(C)CC[C@H](O)C(C)(C)[C@@H]5CC[C@]43C)[C@@H]12 (stereo partly specified) | 4.5 |  | 
